System: Raji
Assay: Inhibition of TPA-induced EBV-early antigen activation in human Raji cells assessed as cell viability at 1000 molar ratio per TPA after 48 hrs by trypan blue staining method
Format: cell-based
Details: human gammaherpesvirus 4
In short: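 Raji cells treated 48 h at 37 °C with n-butyric acid (4 mmol), TPA (32 pmol) and test compound in DMSO at 1000 mol ratio/TPA; viability determined by Trypan Blue staining.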

Question: How did the Cell viability turn out when CC(=O)O[C@H]1[C@H](OC(=O)c2ccccc2)C[C@](C)(O)[C@]23OC(C)(C)[C@H](C[C@H](OC(=O)c4ccco4)[C@]12C)[C@H]3OC(=O)c1ccccc1 was run?
Answer: > 60%

Question: For CC(=O)O[C@@H]1[C@H](OC(C)=O)[C@@H](C)[C@@]23C[C@@H](C[C@H](OC(=O)c4ccccc4)[C@]2(C)[C@H]1OC(=O)c1ccco1)C(C)(C)O3, which Cell viability is on record?
Answer: > 60%

Question: For CC(=O)O[C@@H]1[C@H](O)[C@@H](C)[C@]23OC(C)(C)[C@H](C[C@H](OC(=O)/C=C/c4ccccc4)[C@]2(C)[C@H]1OC(=O)c1ccccc1)[C@H]3O, which Cell viability is on record?
Answer: > 60%

Question: CC(=O)O[C@@H]1C[C@](C)(O)[C@@]23C[C@@H](C[C@H](OC(=O)c4ccccc4)[C@]2(C)[C@H]1OC(=O)c1ccco1)C(C)(C)O3 was tested. Which Cell viability did it give?
Answer: > 60%

Question: Which Cell viability does the source give for CC(=O)O[C@H]1[C@H](OC(=O)c2ccccc2)[C@@]2(C)[C@@H](OC(=O)/C=C/c3ccccc3)[C@@H](O)[C@@H]3C[C@]2(OC3(C)C)[C@@](C)(O)[C@H]1OC(C)=O here?
Answer: > 60%

Question: For CC(=O)O[C@H]1[C@H](OC(=O)c2ccccc2)[C@@]2(C)[C@@H](OC(=O)/C=C/c3ccccc3)C[C@@H]3[C@@H](OC(C)=O)[C@]2(OC3(C)C)[C@@](C)(O)[C@H]1OC(=O)c1cccnc1, which Cell viability is on record?
Answer: > 60%

Question: How did the Cell viability turn out when CC1(C)O[C@]23C[C@H]1C[C@H](OC(=O)c1ccccc1)[C@]2(C)[C@@H](OC(=O)c1ccco1)CC[C@]3(C)O was run?
Answer: > 60%

Question: CC(=O)O[C@H]1[C@H](OC(=O)c2ccco2)[C@@]2(C)[C@@H](OC(=O)c3ccccc3)C[C@@H]3C[C@]2(OC3(C)C)[C@@](C)(O)[C@H]1OC(C)=O was tested. Which Cell viability did it give?
Answer: > 60%

Question: For CC(=O)O[C@@H]1C[C@](C)(O)[C@@]23C[C@@H](C[C@H](OC(=O)/C=C/c4ccccc4)[C@]2(C)[C@H]1OC(=O)c1ccco1)C(C)(C)O3, which Cell viability is on record?
Answer: > 60%

Question: For CC(=O)O[C@@H]1[C@H](O)[C@@H](C)[C@]23OC(C)(C)[C@H](C[C@H](OC(=O)/C=C/c4ccccc4)[C@]2(C)[C@H]1OC(=O)c1ccccc1)[C@H]3OC(C)=O, which Cell viability is on record?
Answer: > 60%

System: Raji
Assay: Inhibition of TPA-induced EBV-early antigen activation in human Raji cells after 48 hrs by immunofluorescence method relative to TPA
Format: cell-based
Details: human gammaherpesvirus 4
In short: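 Raji cells (EBV genome-carrying, virus nonproducer) grown in RPMI1640 with 10% FBS; 1 × 10^6 cells incubated 48 h at 37 °C in 1 mL medium with n-butyric acid (4 mmol), TPA (32 pmol) in DMSO, and test compound in 5 μL DMSO at 10, 100, 500 or 1000 mol ratio/TPA. EA-positive cells detected by indirect immunofluorescence with NPC patient serum, ≥500 cells counted; triplicates, expressed relative to butyrate+TPA control (100%).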

Question: With CC(=O)O[C@H]1[C@H](OC(=O)c2ccccc2)C[C@](C)(O)[C@]23OC(C)(C)[C@H](C[C@H](OC(=O)c4ccco4)[C@]12C)[C@H]3OC(=O)c1ccccc1 as the compound, how does the inhibition read?
Answer: Dose-dependent effect

Question: How did the inhibition turn out when CC(=O)O[C@@H]1[C@H](OC(C)=O)[C@@H](C)[C@@]23C[C@@H](C[C@H](OC(=O)c4ccccc4)[C@]2(C)[C@H]1OC(=O)c1ccco1)C(C)(C)O3 was run?
Answer: Dose-dependent effect

Question: Which inhibition does the source give for CC(=O)O[C@@H]1[C@H](O)[C@@H](C)[C@]23OC(C)(C)[C@H](C[C@H](OC(=O)/C=C/c4ccccc4)[C@]2(C)[C@H]1OC(=O)c1ccccc1)[C@H]3O here?
Answer: Dose-dependent effect

Question: With CC(=O)O[C@@H]1C[C@](C)(O)[C@@]23C[C@@H](C[C@H](OC(=O)c4ccccc4)[C@]2(C)[C@H]1OC(=O)c1ccco1)C(C)(C)O3 as the compound, how does the inhibition read?
Answer: Dose-dependent effect

Question: CC(=O)O[C@H]1[C@H](OC(=O)c2ccccc2)[C@@]2(C)[C@@H](OC(=O)/C=C/c3ccccc3)[C@@H](O)[C@@H]3C[C@]2(OC3(C)C)[C@@](C)(O)[C@H]1OC(C)=O was tested. Which inhibition did it give?
Answer: Dose-dependent effect

Question: With CC(=O)O[C@H]1[C@H](OC(=O)c2ccccc2)[C@@]2(C)[C@@H](OC(=O)/C=C/c3ccccc3)C[C@@H]3[C@@H](OC(C)=O)[C@]2(OC3(C)C)[C@@](C)(O)[C@H]1OC(=O)c1cccnc1 as the compound, how does the inhibition read?
Answer: Dose-dependent effect

Question: Which inhibition does the source give for CC1(C)O[C@]23C[C@H]1C[C@H](OC(=O)c1ccccc1)[C@]2(C)[C@@H](OC(=O)c1ccco1)CC[C@]3(C)O here?
Answer: Dose-dependent effect

Question: Which inhibition does the source give for CC(=O)O[C@H]1[C@H](OC(=O)c2ccco2)[C@@]2(C)[C@@H](OC(=O)c3ccccc3)C[C@@H]3C[C@]2(OC3(C)C)[C@@](C)(O)[C@H]1OC(C)=O here?
Answer: Dose-dependent effect

Question: With CC(=O)O[C@@H]1C[C@](C)(O)[C@@]23C[C@@H](C[C@H](OC(=O)/C=C/c4ccccc4)[C@]2(C)[C@H]1OC(=O)c1ccco1)C(C)(C)O3 as the compound, how does the inhibition read?
Answer: Dose-dependent effect

Question: For CC(=O)O[C@@H]1[C@H](O)[C@@H](C)[C@]23OC(C)(C)[C@H](C[C@H](OC(=O)/C=C/c4ccccc4)[C@]2(C)[C@H]1OC(=O)c1ccccc1)[C@H]3OC(C)=O, which inhibition is on record?
Answer: Dose-dependent effect
